Experimental data taken from ChEMBL document CHEMBL1149583, “Effects of oxygen-sulfur substitution on glycosaminoglycan-priming naphthoxylosides” (Bioorg Med Chem, 2007).

Assays:
T-24 = test: Antiproliferative activity against human T24 cells after 96 hrs by crystal violet method; type: functional; conditions: T-24, 96 h, read-out: ED50 (the source's name)
Outline: (§1)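 Seeded at 3000 cells/well (T24) or 5000 cells/well (HFL-1) in DMEM with insulin 10 ng/mL, transferrin 25 ng/mL and 10% FCS. After 4 h, moved to serum-free Ham's F-12 with insulin/transferrin for 24 h. Grown with 10 ng/mL EGF plus xyloside at 25–500 µM for 96 h total. Fixed in 1% glutaraldehyde, stained with 0.1% crystal violet, Triton-lysed, read at A600. ED50 taken relative to untreated controls.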

[1] = Antiproliferative activity against human HFL1 cells after 96 hrs by crystal violet method; type: cell-based; conditions: read-out: ED50; outline: as §1
CHO [2] = test: Antiproliferative activity against […] CHO cells; type: cell-based, Cricetulus griseus; conditions: chinese hamster
CHO [3] = test: Antiproliferative activity against heparan sulfate deficient […] CHO cells; type: cell-based, Cricetulus griseus; conditions: chinese hamster

| Compound | EC50 (T-24) [µM] | GI50 at 96 h [1] [µM] | Activity (CHO [2]) | Activity (CHO [3]) |
| --- | --- | --- | --- | --- |
| CCCSc1cccc2c(O[C@@H]3OC[C@@H](O)[C@H](O)[C@H]3O)cccc12 | 40 | 20 |  |  |
| CCCSc1cccc2cccc(O[C@@H]3OC[C@@H](O)[C@H](O)[C@H]3O)c12 | 155 | 100 |  |  |
| CCCSc1ccc2ccc(O[C@@H]3OC[C@@H](O)[C@H](O)[C@H]3O)cc2c1 | 60 | 25 |  |  |
| Oc1cc2ccccc2cc1S[C@@H]1OC[C@@H](O)[C@H](O)[C@H]1O | 260 | 100 |  |  |
| Oc1cccc2c(S[C@@H]3OC[C@@H](O)[C@H](O)[C@H]3O)cccc12 | 320 | 135 |  |  |
| Oc1ccc2cc(S[C@@H]3OC[C@@H](O)[C@H](O)[C@H]3O)ccc2c1 | 355 | 145 |  |  |
| O[C@@H]1[C@@H](O)[C@H](Oc2cccc3cccc(S)c23)OC[C@H]1O | 45 | 60 |  |  |
| O[C@@H]1[C@@H](O)[C@H](Oc2ccc3cc(S)ccc3c2)OC[C@H]1O | 135 | 60 |  |  |
| CCCSc1cc2ccccc2cc1O[C@@H]1OC[C@@H](O)[C@H](O)[C@H]1O | 70 | 30 |  |  |
| Oc1ccc2cc(O[C@@H]3OC[C@@H](O)[C@H](O)[C@H]3O)ccc2c1 | 50 |  | Toxic | Not Active |
| O[C@@H]1[C@@H](O)[C@H](Oc2cccc3c(S)cccc23)OC[C@H]1O | 110 | 60 |  |  |
| Oc1ccc(S[C@@H]2OC[C@@H](O)[C@H](O)[C@H]2O)c2ccccc12 | 160 | 130 |  |  |
| O[C@@H]1[C@@H](O)[C@H](Oc2ccc3ccc(S)cc3c2)OC[C@H]1O | 360 | 100 |  |  |
| Oc1ccc2ccc(S[C@@H]3OC[C@@H](O)[C@H](O)[C@H]3O)cc2c1 | 230 | 125 |  |  |
| O[C@@H]1[C@@H](O)[C@H](Oc2ccc(S)c3ccccc23)OC[C@H]1O | 55 | 70 |  |  |
| CCCSc1ccc(O[C@@H]2OC[C@@H](O)[C@H](O)[C@H]2O)c2ccccc12 | 30 | 30 |  |  |
| Oc1cccc2cccc(S[C@@H]3OC[C@@H](O)[C@H](O)[C@H]3O)c12 | 225 | 120 |  |  |
| O[C@@H]1[C@@H](O)[C@H](Oc2cc3ccccc3cc2S)OC[C@H]1O | 145 | 60 |  |  |
| CCCSc1ccc2cc(O[C@@H]3OC[C@@H](O)[C@H](O)[C@H]3O)ccc2c1 | 40 | 30 |  |  |
